# Screens: PubChem, Broad Institute
# Sampled rows, rich in hits. Any-hit rate of the full collection: about 3.1%.
# SIRT5 block: blocks human SIRT5 desuccinylation of peptide; 330,000 compounds, 1.1% hits; Purified SirT5, succinyl-peptide AMC, trypsin-coupled fluorescence; inhibition, % at 15 µM; Q9NXA8; in the data active means inhibition above about 15%; inconclusive means no clear call, values can overlap the other calls
# Target sequence (Q9NXA8 whole entry, looked up): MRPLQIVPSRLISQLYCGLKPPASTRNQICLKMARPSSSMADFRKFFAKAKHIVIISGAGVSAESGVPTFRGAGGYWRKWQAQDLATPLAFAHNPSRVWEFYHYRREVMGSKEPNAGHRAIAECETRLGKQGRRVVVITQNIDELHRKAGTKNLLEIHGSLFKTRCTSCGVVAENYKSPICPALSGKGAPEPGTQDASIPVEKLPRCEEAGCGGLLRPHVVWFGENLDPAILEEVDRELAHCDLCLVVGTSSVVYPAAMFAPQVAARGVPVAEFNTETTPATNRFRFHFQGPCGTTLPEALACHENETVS
# Ecoli rRNA inh: selective bacterial rRNA inhibition in E. coli | E. coli WT GFP vs humanized-ribosome RFP mutants, fluorescence, 24 h; hits give low values; DMSO median 0, no signal -100 | GFP signal change (wild-type ribosome), % (test concentration not listed) | 350,000 compounds, 1.6% hits | AID 720706;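 active means significant combined selectivity score with lowered wild-type GFP, culture density cut under 30%, mutant RFP and density less affected; inactive means any of these conditions unmet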
# CFTR F508del cor: correctors of CFTR F508del function in bronchial epithelial cells; CFBE cells, YFP halide quenching; stimulated with forskolin plus potentiator P3; % fluorescence drop versus neutral controls; activity (quench increase), % at 7.58 µM; 350,000 compounds, 0.36% hits; AID 720511;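 active means mean added fluorescence quench of at least 8% versus neutral control, with both replicates also reaching 8%; inconclusive means only one of the mean or replicate conditions met; inactive means mean below 8% and not both replicates reaching 8%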;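 further: cells transiently co-express mutant CFTR-F508del with the halide-sensitive YFP; corrector assay measuring rescue of mutant channel to the surface after 24 h compound exposure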
# ERAP1 HTS inh: ERAP1 (human) enzyme inhibition; recombinant ERAP1, Leu-AMC fluorescence, 60 min; inhibition, % at 10.7 µM; 340,000 compounds, 0.15% hits; AID 652197;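 active means mean replicate inhibition of at least 30%, or all replicates individually reaching that 30% level; inactive means mean below 30% and not every replicate reaching it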;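 further: 0% = neutral control wells and 100% = L-leucinethiol positive control wells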
# S100A4 MyoIIA: S100A4-myosin IIA interaction inhibition; S100A4/TAMRA-MyoIIA peptide fluorescence polarization; P26447; AID 652163; inhibition, % at 10.7 µM; 360,000 compounds, 0.14% hits;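 active means mean inhibition of at least 70% across replicates, with every replicate also reaching that level; inconclusive means mean inhibition reaches 70% but some replicates fall short; inactive means mean inhibition below 70%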
# Target sequence (P26447 whole entry, looked up): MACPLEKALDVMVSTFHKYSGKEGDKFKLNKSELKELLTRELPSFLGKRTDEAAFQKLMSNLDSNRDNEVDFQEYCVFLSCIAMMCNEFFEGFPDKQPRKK
#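 Test system: S100A4 monomer protein; Medium: HEPES pH 7.2 with CaCl2, KCl, NaCl, DTT, Triton; Probe or stimulus: TAMRA-labelled myosin IIA heavy-chain peptide probe, 5 nM; Doses: one dose per compound; Times: polarization read 5 min after assay mix addition, stable 5–60 min; Benchmarks: neutral control DMSO, positive control TFP.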
# Numbers without * were called inactive; ? = inconclusive; . = not tested or not shown.
SMILES,SIRT5 block,Ecoli rRNA inh,CFTR F508del cor,ERAP1 HTS inh,S100A4 MyoIIA
COc1ccc(OC)c(NC(=O)c2ccc(-c3csc(C)n3)cc2)c1,-1.7,-21.0,-0.1,-3.1,2.2
CNC[C@@H]1Oc2c(N)cccc2C(=O)N(C)C[C@@H]1C,.,1.4,.,.,.
Cc1ccc(C#N)c(SCc2ccccc2F)n1,-0.6,-25.4*,-3.4,1.8,1.0
O=c1ccc(-c2ccccc2)n[nH]1,21.2*,8.1,-2.2,-0.1,5.3
C[C@@H]1CN([C@H](C)CO)C(=O)c2cc(NS(=O)(=O)c3ccc(F)cc3)ccc2O[C@@H](C)CCCCO[C@@H]1CN(C)CC1CCCCC1,19.2*,3.8,4.5,-0.5,-4.4
CO[C@H]1CC[C@@H]2CCN(C)C(=O)C[C@@H](c3ccccc3)CN(C)C(=O)c3cccc(C#N)c3OC[C@H]1O2,-0.4,1.7,.,-0.9,8.1
C[C@@H]1CN([C@H](C)CO)S(=O)(=O)c2ccc(C#CC3CCCC3)cc2O[C@H]1CN(C)Cc1cncnc1,.,-13.6,0.7,.,.
O=C(NCc1ccccn1)[C@@H]1[C@@H](CO)[C@@H]2Cn3c(cccc3=O)[C@@H]2N1CCc1ccccc1,15.9*,0.3,.,1.0,-5.8
O=C(Nc1cc(F)ccc1F)N[C@H]1C=C[C@H](CC(=O)N2CCc3ccccc3C2)O[C@H]1CO,-0.9,-1.5,0.8,-5.0,36.5
Cc1ccccc1Nc1cccc2nonc12,-0.3,-39.6*,.,-0.5,-6.0
O=C(C[C@@H]1CC[C@H]2[C@@H](COC[C@H](O)CN2Cc2ccc3c(c2)OCO3)O1)Nc1ccc(-c2ccccc2)cc1,7.8,3.4,9.6*,1.0,12.3
COc1ccc(NC(=O)CN(C)CC(=O)Nc2ccc3c(c2)CCC3)cc1,112.0*,-29.8,-0.8,0.8,-1.5
CCCCC(CC)C(=O)Oc1ccc(O)c(C(C)(C)C)c1 (stereo not given),19.2*,-21.7*,-1.9,2.7,-7.7
CNC(=O)NC(=O)C(C)OC(=O)c1ccc(Cl)c(S(=O)(=O)Nc2ccc(F)cc2)c1 (stereo not given),-2.7,-26.4*,2.8,.,1.1
O=[N+]([O-])c1cccnc1N1CCN(c2ccccc2F)CC1,7.7,-34.5*,1.7,5.1,-0.7
N#C[C@H]1[C@H](c2ccccc2C2=CCCCC2)[C@H](CO)N1C(=O)C1CCOCC1,17.2*,-4.8,0.3,.,-9.2
O=C1c2cccc3c([N+](=O)[O-])ccc(c23)C(=O)N1Cc1cccnc1,-3.2,94.4,32.8*,6.1,1.3
CC(C)(C)C1CCC(C(=O)OCC(=O)N2CCOCC2)CC1 (stereo not given),1.3,10.8,-2.6,-1.9,1.8
CCC(C(=O)OCC(=O)C1(O)CCC2C3CCC4=CC(=O)CCC4(C)C3C(O)CC21C)C(C)C (stereo not given),.,11.1,8.2*,0.5,-0.4
C[C@@H]1CN([C@@H](C)CO)C(=O)c2cc(NC(=O)Cc3ccccc3)ccc2O[C@H]1CN(C)C(=O)Nc1ccc(F)cc1,0.0,0.8,0.1,-1.2,2.5
O=C(COC(=O)Cc1ccc(Cl)cc1)NCCc1ccccc1,2.5,-23.5*,-2.8,-6.5,-3.1
CC(C)(C)NC(=O)CSCc1c(Cl)cccc1Cl,-1.0,-31.1*,-0.9,-2.0,3.2
COc1ccc2c3c([nH]c2c1)[C@@H](CO)N(C(=O)c1ccccn1)CC31CN(S(C)(=O)=O)C1,2.0,4.0,0.4,0.4,7.1
CCCN(C)C[C@H]1OCCCC[C@@H](C)Oc2ccc(NC(=O)Nc3ccc(OC)cc3)cc2C(=O)N([C@H](C)CO)C[C@@H]1C,-2.0,1.4,0.3,-0.3,9.8
C#CCOCCOCCOCCNc1nc(N2CCN(C(=O)CCCCCCCCCCNC(=O)[C@H]([C@@H](C)CC)n3cc(CCCCN=C(N)N)nn3)CC2)nc(N2CCN(C(=O)CCCCCCCCCCNC(=O)[C@@H]([C@H](C)O)n3cc(C)nn3)CC2)n1,12.8,-40.3*,.,-18.0,-13.0
SMILES,SIRT5 block,Ecoli rRNA inh,CFTR F508del cor,ERAP1 HTS inh,S100A4 MyoIIA
C[C@@H]1CN([C@H](C)CO)C(=O)Cc2cc(NC(=O)Nc3ccc(C(F)(F)F)cc3)ccc2O[C@H]1CN(C)S(C)(=O)=O,3.3,-1.7,1.2,1.8,3.0
Cc1ccc(N2CCN(c3ncccc3[N+](=O)[O-])CC2)c(C)c1,-0.6,-25.6,2.3,0.6,-6.0
Cc1noc(C)c1NC(=O)N(C)C[C@H]1Oc2ccc(NC(=O)NC(C)C)cc2CC(=O)N([C@H](C)CO)C[C@H]1C,20.9*,5.8,-0.2,-1.1,3.2
CN(C)C(=O)C[C@@H]1CC[C@H]2[C@@H](COc3ccc(NC(=O)c4cnccn4)cc3C(=O)N2C)O1,2.5,2.8,-1.7,-1.4,-12.3
COc1cc(CN2CC(=O)N(c3cccc(Cl)c3C)C2=S)cc(OC)c1OC,-0.1,-3.8,-3.0,-2.1,-0.8
C[C@@H]1CN([C@@H](C)CO)C(=O)c2cc(C#C[C@@H](C)O)cnc2O[C@@H]1CN(C)CC1CCOCC1,-3.0,9.6,1.4,-0.9,0.4
C[C@H](O)C#Cc1cnc2c(c1)C(=O)N([C@@H](C)CO)C[C@@H](C)[C@H](CN(C)Cc1ccccn1)O2,2.0,1.7,0.9,-0.2,-1.2
O=C(N[C@@H]1CC[C@@H](CCNS(=O)(=O)Cc2ccccc2)O[C@@H]1CO)c1cnccn1,-1.2,-0.5,-0.1,-0.7,1.4
C[C@H]1CN([C@@H](C)CO)C(=O)Cc2cc(NC(=O)Nc3cccc4ccccc34)ccc2O[C@H]1CN(C)Cc1ccc(Cl)c(Cl)c1,15.4*,0.5,1.6,-0.8,1.8
Cc1ccc(CNc2cc(C(=O)O)ccc2Cl)s1,-3.0,-32.9*,1.3,-1.5,-1.7
O=C(C1COc2ccccc2O1)N1CCN(c2ccc(F)cc2)CC1 (stereo not given),-2.1,-1.2,1.1,-0.8,-2.7
O=C(Nc1ccc(Cl)cc1)Nc1cccc(C(=O)O)c1,6.8,-8.8,0.3,-0.9,-5.8
COc1cc(NC(=O)Cc2ccc([N+](=O)[O-])cc2)c(C(=O)O)cc1OC,19.5*,9.5,.,2.7,-9.5
O=C(CNC(=S)N(Cc1ccccc1)Cc1ccccc1F)NCc1ccc(Cl)cc1,-1.0,-26.8*,2.2,3.5,2.1
COc1ccc(S(=O)(=O)Nc2ccc3c(c2)C(=O)N([C@H](C)CO)C[C@H](C)[C@H](CN(C)Cc2ccc(Oc4ccccc4)cc2)O3)cc1,31.3*,4.0,4.5,-1.2,-3.1
O=C(OCc1ccccc1)N1CCC2CC1c1cc(Cl)ccc12 (stereo not given),3.3,-18.6,1.2,-2.9,3.3
COc1ccc(S(=O)(=O)Nc2cccc3c2O[C@H](CN(C)Cc2ccc(Cl)c(Cl)c2)[C@@H](C)CN([C@H](C)CO)C3=O)cc1,15.1*,-4.0,-5.1,1.4,-11.9
COc1ccc(CCC(=O)NC2CCCc3ccccc32)cc1OC (stereo not given),-1.4,0.8,4.3,31.7*,-1.4
O=C(COC(=O)CCCc1nc2ccccc2s1)NC(=O)NCc1ccco1,-10.1,-19.2*,0.8,4.3,8.8
Cc1nc2cc(NC(=O)C3COc4ccccc4O3)ccc2s1 (stereo not given),-2.4,.,-0.1,90.4*,-0.8
CCN1CCCC(OC(=O)c2cc(-c3ccccc3Cl)nc3ccccc23)C1 (stereo not given),-3.4,-15.0,11.6*,-0.5,1.7
CC1=C(O)C(=O)OC1c1c(Cl)cccc1Cl (stereo not given),-2.9,-28.9*,0.5,2.1,-0.4
C/C(=N\OC(=O)c1c(-c2ccccc2Cl)noc1C)c1ccncc1,0.2,-22.9*,1.1,4.1,2.3
